One assay has as its system A549. Briefly: Cytotoxicity against human A549 cells by MTT assay. The assay is classed as functional, cell-based. In a few lines: (§1)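 Panel of human tumour lines: A549 lung adenocarcinoma, BGC-823 stomach cancer, MCF-7 breast cancer, Bel7402 hepatoma and HCT-8 colon cancer. Activity reported as IC50 in μg/mL.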
Background: Tetrazolium assays rely on reduction of a dye to a coloured formazan, in cell work by metabolically active cells.

In another assay the test system is BGC-823. Briefly: Cytotoxicity against human BGC823 cells by MTT assay. In kind it is functional, cell-based. In a few lines: as §1
A further assay relates to MCF7. Briefly: Cytotoxicity against human MCF7 cells by MTT assay. In kind it is functional, cell-based. In a few lines:
as §1

The next assay has as its system Bel-7402. Briefly: Cytotoxicity against human Bel7402 cells by MTT assay. The assay is classed as functional, cell-based. In a few lines: as §1
A further assay relates to HCT-8. As to the kind of experiment: Cytotoxicity against human HCT8 cells by MTT assay. The assay is classed as functional, cell-based. A digest of the protocol: as §1
In a further assay the test system is Staphylococcus aureus. Briefly: Antimicrobial activity against Staphylococcus aureus. The assay is classed as functional. A digest of the protocol:
(§2)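 Whole-organism tests on S. aureus, E. coli and the yeast C. albicans. Potency reported as MIC50 in μg/mL.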

The next assay deals with Escherichia coli. As to the kind of experiment: Antimicrobial activity against Escherichia coli. The assay is classed as functional. A digest of the protocol: as §2
For another assay, the system named is Candida albicans. As to the kind of experiment: Antimicrobial activity against Candida albicans. In kind it is functional. A digest of the protocol:
as §2

One may read the IC50 as the concentration needed to halve the response being measured. Higher therefore signals a need for much substance. With `CC(=O)/C=C/c1cc(O)c(O)c(Br)c1Br`, the IC50 in the assay on A549, in the assay with BGC-823, in the assay on MCF7, in the assay with Bel-7402 and with HCT-8 was over 10 µg/mL each time.
As a reminder, the MIC is the least concentration at which growth counts as inhibited. Low readings indicate greater potency, high ones weaker potency. `COC(=O)Cc1cc(O)c(OC)c(Br)c1`: the IC50 in the assay with A549, in the assay on BGC-823, with MCF7, with Bel-7402 and in the assay on HCT-8 was over 10 µg/mL throughout. The MIC in the assay with Staphylococcus aureus, against Escherichia coli and in the assay with Candida albicans was over 100 µg/mL throughout.
Take `COc1c(O)cc(C(=O)O)cc1Br`: the IC50 in the assay with A549, with BGC-823, with MCF7, in the assay on Bel-7402 and in the assay on HCT-8 was over 10 µg/mL throughout. The MIC with Staphylococcus aureus, against Escherichia coli and with Candida albicans was over 100 µg/mL throughout.
In the case of `COC(=O)C(Cc1cc(O)c(O)c(Br)c1Br)c1cc(O)c(OC)c(Br)c1` (configuration not stated), the IC50 with A549, in the assay on BGC-823, in the assay on MCF7, in the assay on Bel-7402 and in the assay with HCT-8 was over 10 µg/mL in each case.
Consider `COc1c(O)cc(C(Cc2cc(O)c(O)c(Br)c2Br)C(=O)O)cc1Br` (configuration not stated), for which the IC50 in the assay with A549, in the assay on BGC-823, in the assay with MCF7, with Bel-7402 and in the assay with HCT-8 was over 10 µg/mL in each case. The MIC against Staphylococcus aureus, against Escherichia coli and against Candida albicans was over 100 µg/mL throughout.
`C[S+]([O-])Cc1cc(O)c(O)c(Br)c1Br` (configuration not stated): the IC50 in the assay on A549, in the assay on BGC-823, with MCF7, with Bel-7402 and in the assay with HCT-8 was over 10 µg/mL in each case. For the same compound, the MIC in the assay with Staphylococcus aureus, with Escherichia coli and in the assay on Candida albicans was over 100 µg/mL each time.
